The test system of test [1] is A. baumannii 4106 (AB4106). The test is described as follows: Broth microdilution standalone MIC, AB4106. In kind it is cell-based. The following applies: Acinetobacter baumannii, read-out: standalone MIC against AB4106. For orientation: Broth dilution looks for growth in wells or tubes with falling amounts of substance.
Another test relates to NF-κB. The test is described as follows: NF-κB luciferase reporter assay in HEK293 recombinant cells. In kind it is cell-based. The following applies: Homo sapiens, HEK293, read-out: Inhibition of NF-κB IC50. (In a reporter assay the amount or activity of a reporter protein is the signal.)
The subject of test [2] is K. pneumoniae B9 (KPB9). The test is described as follows: Broth microdilution standalone MIC, KPB9. In kind it is cell-based. The following applies: Klebsiella pneumoniae, read-out: standalone MIC against KPB9.
The test system of test [3] is K. pneumoniae B9 (KPB9). The test is described as follows: Broth microdilution colistin potentiation, KPB9. The class given is cell-based, Klebsiella pneumoniae.
Test [4] concerns A. baumannii 4106 (AB4106). The test is described as follows: Broth microdilution colistin potentiation, AB4106. The class given is cell-based, Acinetobacter baumannii.
In test [5] the test system is P. aeruginosa strains TRPA161 and TRPA162. The test is described as follows: Colistin potentiation, colistin-resistant P. aeruginosa strains. In kind it is cell-based, Pseudomonas aeruginosa. The conditions noted are these: no adjuvant. A digest of the protocol:
(§1)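 Broth microdilution in CAMHB: strains are grown 6 h and diluted to 5 × 10^5 CFU/mL. Test compound is added from DMSO stock, and colistin (from water stock) is serially diluted in the compound-dosed suspension. An undosed aliquot gives the colistin MIC alone. Plates are incubated stationary at 37 °C for 16 h and read at OD600. MIC is 90% growth inhibition versus untreated. Run in duplicate, repeated at least twice.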

Test [6] deals with colistin-resistant K. pneumoniae strains. The test is described as follows: Colistin potentiation, panel of colistin-resistant K. pneumoniae strains. In kind it is cell-based, Klebsiella pneumoniae. The following applies: no adjuvant. A digest of the protocol:
as §1

Test [7] concerns colistin-resistant A. baumannii strains. The class given is cell-based, Acinetobacter baumannii. The following applies: no adjuvant.
A further test has as its system AB4106. The test is described as follows: MIC in the presence of polymyxin B nonapeptide. In kind it is cell-based, Acinetobacter baumannii. The following applies: 10 μg/mL.

The source of these data is publication PMC8958665 (ACS infectious diseases, 2021).

≈ marks a conversion by molar mass, not a printed value. Read-outs that look alike come from different tables or passages of the source. A value given as a limit tells only on which side of the number the result lay.

By MIC is commonly meant the lowest concentration found to suppress growth. The term IC50 denotes the midpoint of a concentration-inhibition curve.

`O=C(Nc1cc(C(F)(F)F)cc(C(F)(F)F)c1)c1cc(Cl)ccc1O` [IMD-0354 4, IMD-0354]: the MIC (in test [1]; with K. pneumoniae B9 (KPB9) [2]) was 50 µM (≈ 19.2 µg/mL) throughout. Besides, the IC50 in the test with NF-κB came to 1070 ± 60 nM. Besides, the “KPB9 colistin MIC in the presence of compound” value with K. pneumoniae B9 (KPB9) [3] (compound at 5 μM, KPB9) was determined as 0.5 µg/mL. For the same compound, in the test with K. pneumoniae B9 (KPB9) [3] (compound at 5 μM, vs colistin alone (512 μg/mL)), the “KPB9 fold reduction of colistin MIC” value is given as 1024 fold. For the same compound, in test [4] (compound at 5 μM, AB4106), the “AB4106 colistin MIC in the presence of compound” value was 2 µg/mL. Also, the “AB4106 fold reduction of colistin MIC” value in test [4] (compound at 5 μM, vs colistin alone (2048 μg/mL)) amounted to 1024 fold.
colistin: the “colistin MIC alone” value was determined as 1024 µg/mL in test [5] (strain TRPA 161); 1024 µg/mL in test [5] (strain TRPA 162); 128 µg/mL in test [6] (strain KP C3); 512 µg/mL in [6] (strain KP E2); 128 µg/mL in test [6] (strain KP F3); 256 µg/mL in [6] (strain KP F9). Further, the “colistin MIC alone” value was 16 µg/mL in [6] (strain KP F2210291 mcr-1); 256 µg/mL in [6] (strain KP H2); 512 µg/mL in [6] (strain KP I2); more than 512 µg/mL in [7] (strain AB 1E4); more than 512 µg/mL in [7] (strain AB 1F9); more than 512 µg/mL in [7] (strain AB 1G2). Besides, the “colistin MIC alone” value in [7] (strain AB 2A8) is more than 512 µg/mL; in [7] (strain AB 3941) it was 1024 µg/mL; in test [7] (strain AB 4112), 2048 µg/mL; in test [7] (strain AB 17978 mcr-1), 64 µg/mL. Moreover, the “KPB9 MIC of colistin alone” value with K. pneumoniae B9 (KPB9) [3] (no adjuvant) turned out to be 512 µg/mL. The “AB4106 MIC of colistin alone” value in test [4] (no adjuvant) stood at 2048 µg/mL.
As to polymyxin B nonapeptide [PMBN], the “toxicity against AB4106” value in the test on AB4106 is on record as “no toxicity”.
